Data on one molecule can be found in ChEMBL document CHEMBL4354869, “pH-Dependent Grafting of Cancer Cells with Antigenic Epitopes Promotes Selective Antibody-Mediated Cytotoxicity” (J Med Chem, 2020).

In assay [1] the test system is MDA-MB-231. Nature of the assay: Induction of antibody dependent cytotoxicity against human MDA-MB-231 cells assessed as increase in cell lysis at 0.1 uM incubated for 5 mins at pH 6 followed by compound washout prior to anti-FITC antibody addition for 30 mins and subsequent human PBMC addition at 50:1 effector to target ratio measured after 4 hrs by LDH release assay relative to pH 7.4. The assay is classed as functional. In outline: (§1)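 150000 target cells (MDA-MB-231; also LnCap, SK-OV-3 with haNK) treated with conjugate 5 min at 37 °C, pH 7.4 or 6.0, washed, 25 μg/mL anti-FITC rabbit polyclonal 30 min 4 °C, then 4 h at 37 °C with PBMCs at 50:1 (RPMI) or haNK at 5:1 (MEMα). LDH release; % lysis relative to antibody-only pH 7.4 cells; mean ± SEM, n = 3–12.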
In general terms: Release of lactate dehydrogenase indicates damage to the cell membrane.

Assay [2] has as its system LNCaP. Nature of the assay: Induction of antibody dependent cytotoxicity against human LNCAP cells assessed as induction of cell lysis at 1 uM incubated for 5 mins at pH 6 to 7.4 followed by compound washout prior to anti-FITC antibody addition for 30 mins and subsequent human haNK cell addition at 5:1 effector to target ratio measured after 4 hrs by LDH release assay. The assay is classed as functional, cell-based. Put shortly: as §1

The subject of assay [3] is MDA-MB-231. Nature of the assay: Induction of opsonization in human MDA-MB-231 cells assessed as increase in recruitment of anti-FITC antibody to cell surface at 1 uM measured after 5 to 10 mins at pH 6 by Alexa Fluor 647 conjugated anti-FITC antibody based flow cytometry relative to pH 7.4. In kind it is functional. Put shortly:
(§2)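 Cells in suspension (350000 MDA-MB-231) given 1 μM pH-adjusted conjugate for 5 or 10 min at 37 °C, pH 7.4 or 6.0, washed, then Alexa Fluor 647 anti-FITC mouse mAb in PBS/10% FBS 30 min at 4 °C, PFA-fixed. Flow cytometry, ≥3000 events; fold over pH 7.4 antibody-only cells; mean ± SEM, n = 3.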

The test system of assay [4] is MDA-MB-231. Nature of the assay: Induction of opsonization in human MDA-MB-231 cells assessed as increase in recruitment of anti-FITC antibody to cell surface at 1 uM measured after 5 mins at pH 6 to 7.4 by Alexa Fluor 647 conjugated anti-FITC antibody based immunofluorescence microscopic analysis. The assay is classed as functional. Put shortly: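 Adherent MDA-MB-231 on poly-L-lysine coverslips given 1 μM conjugate for 5 min, 37 °C, pH 7.4 or 6.0, methanol-fixed, then Alexa Fluor 647 anti-FITC rabbit polyclonal at 30 μg/mL for 1 h at 37 °C, Hoechst nuclear stain; fluorescence microscopy, 20× objective.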

Assay [5] deals with MDA-MB-231. Nature of the assay: Induction of antibody dependent cytotoxicity against human MDA-MB-231 cells assessed as induction of cell lysis at > 1 uM incubated for 5 mins at pH 6 to 7.4 followed by compound washout prior to anti-FITC antibody addition for 30 mins and subsequent human haNK cell addition at 5:1 effector to target ratio measured after 4 hrs by LDH release assay. The assay is classed as functional, cell-based. In outline: as §1

Assay [6] has as its system SK-OV-3. Nature of the assay: Induction of antibody dependent cytotoxicity against human SKOV3 cells assessed as induction of cell lysis at 1 uM incubated for 5 mins at pH 6 to 7.4 followed by compound washout prior to anti-FITC antibody addition for 30 mins and subsequent human haNK cell addition at 5:1 effector to target ratio measured after 4 hrs by LDH release assay. The assay is classed as functional, cell-based. In outline:
as §1

Assay [7] has as its system MDA-MB-231. Nature of the assay: Induction of antibody dependent cytotoxicity against human MDA-MB-231 cells assessed as cell lysis at 0.1 uM incubated for 5 mins at pH 6 followed by compound washout prior to anti-FITC antibody addition for 30 mins and subsequent human PBMC addition at 50:1 effector to target ratio measured after 4 hrs by LDH release assay relative to control. The assay is classed as functional. Put shortly: as §1

The subject of assay [8] is MDA-MB-231. Nature of the assay: Induction of antibody dependent cytotoxicity against human MDA-MB-231 cells assessed as cell lysis at > 0.1 uM incubated for 5 mins at pH 6 followed by compound washout prior to anti-FITC antibody addition for 30 mins and subsequent human PBMC addition at 50:1 effector to target ratio measured after 4 hrs by LDH release assay. In kind it is functional, cell-based. In outline: as §1

In assay [9] the test system is Lipid bilayer. Nature of the assay: Binding affinity to POPC large unilamellar vesicle at 1:300 ratio measured after 30 mins at pH 5 to 7.4 by tryptophan fluorescence spectroscopic analysis. In outline: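 Peptide (7 μM final, from 20 μM stock in 5 mM sodium phosphate pH 8.0) with extruded 100 nm POPC LUVs at 1:300; pH set with HCl, 30 min RT before tryptophan emission spectra were recorded.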

Assay [10] relates to MDA-MB-231. Nature of the assay: Induction of opsonization in human MDA-MB-231 cells assessed as increase in recruitment of anti-FITC antibody to cell surface at 1 uM measured after 5 to 10 mins at pH 6 to 7.4 by Alexa Fluor 647 conjugated anti-FITC antibody based flow cytometry. In kind it is functional. Put shortly: as §2
Background: A flow cytometer gives signals particle by particle.

The test system of assay [11] is MDA-MB-231. Nature of the assay: Induction of antibody dependent cytotoxicity against human MDA-MB-231 cells assessed as induction of cell lysis up to 1 uM incubated for 5 mins at pH 6 to 7.4 followed by compound washout prior to anti-FITC antibody addition for 30 mins and subsequent human haNK cell addition at 5:1 effector to target ratio measured after 4 hrs by LDH release assay. The assay is classed as functional, cell-based. Put shortly: as §1

Molecules are shown by their SMILES. The source made the active and inactive calls. The rule behind the calls is not given here.

Turning to `CC[C@H](C)[C@H](NC(=O)[C@@H]1CCCN1C(=O)[C@H](CC(N)=O)NC(=O)[C@H](CCC(N)=O)NC(=O)[C@H](CCC(=O)O)NC(=O)[C@H](CSC1CC(=O)N(CCC(=O)NOCCOCCOCCOCCOCCOCCOCCOCCOCCOCCOCCOCCC(=O)NCCCNC(=O)c2ccc(-c3c4ccc(=O)cc-4oc4cc(O)ccc34)c(C(=O)O)c2)C1=O)NCC(N)=O)C(=O)N[C@@H](Cc1ccc(O)cc1)C(=O)N[C@@H](Cc1c[nH]c2ccccc12)C(=O)N[C@@H](C)C(=O)N[C@@H](CCCNC(=N)N)C(=O)N[C@@H](Cc1ccc(O)cc1)C(=O)N[C@@H](C)C(=O)N[C@@H](CC(=O)O)C(=O)N[C@@H](Cc1c[nH]c2ccccc12)C(=O)N[C@@H](CC(C)C)C(=O)N[C@@H](Cc1ccccc1)C(=O)N[C@H](C(=O)N[C@H](C(=O)N1CCC[C@H]1C(=O)N[C@@H](CC(C)C)C(=O)N[C@@H](CC(C)C)C(=O)N[C@@H](CC(C)C)C(=O)N[C@@H](CC(C)C)C(=O)N[C@@H](CC(=O)O)C(=O)N[C@@H](CC(C)C)C(=O)N[C@@H](C)C(=O)N[C@@H](CC(C)C)C(=O)N[C@@H](CC(C)C)C(=O)N[C@H](C(=O)N[C@@H](CC(=O)O)C(=O)N[C@@H](C)C(=O)N[C@@H](CC(=O)O)C(=O)N[C@@H](CCC(=O)O)C(=O)NCC(=O)N[C@H](C(=O)NCC(N)=O)[C@@H](C)O)C(C)C)[C@@H](C)O)[C@@H](C)O` (stereo partly specified), the entries for the “fold change (FC)” value in [1] and in assay [3] were 2 and 5.4, respectively. In addition, the result in assay [2], in assay [4], in [6], in assay [9], in assay [10] and in [11] was Active. The outcome in assay [5] and in assay [8] was inactive. In assay [7], the Activity is 40%.
